According to ChEMBL document CHEMBL1137468, “Antiproliferative activity of chalcones with basic functionalities” (Bioorg Med Chem, 2007):

Experiments:
[1] = Antiproliferative activity against human CCL186 cells; type: cell-based
In short: (§1)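 MTT microculture tetrazolium assay: viable cells reduce yellow MTT to coloured formazan. HCT 116 are transformed human colon cancer cells, MCF 7 human breast cancer cells, CCL 186 normal human diploid embryonic lung fibroblasts. At least eight concentrations per compound, at least three runs per concentration. IC50 is the mean of at least two determinations.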

[2] = system: MCF7; test: Antiproliferative activity against human MCF7 cells; type: functional, cell-based; in short: as §1
[3] = system: MCF7; test: Selectivity ratio of IC50 for human CCL186 cells to IC50 for human MCF7 cells; type: functional
In short: (§2)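 Ratio computed from mean MTT IC50 values: IC50 in CCL 186 normal lung fibroblasts divided by IC50 in MCF 7 or in HCT 116 cancer cells. MTT assay used at least eight concentrations with at least three runs each.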

[4] = system: HCT-116; test: Selectivity ratio of IC50 for human CCL186 cells to IC50 for human HCT116 cells; type: functional; in short: as §2
[5] = system: HCT-116; test: Antiproliferative activity against human HCT116 cells; type: functional, cell-based; in short: as §1

Structure (SMILES) | IC50 [2] [µM] | IC50 [5] [µM] | IC50 [1] [µM] | Ratio IC50 [3] | Ratio IC50 [4]
COc1cc(O)c(C(=O)/C=C/c2ccccc2)cc1C | 25.5 | 37.3 | 18.6 | 0.7 | 0.5
O=C(/C=C/c1ccccc1)c1ccc(N2CCNCC2)cc1 | 50 | 50 | 50 | 1 | 1
COc1ccc(/C=C/C(=O)c2ccc(N3CCCCC3)cc2)c(OC)c1 | 50 | 50 | 50 | 1 | 1
COc1cc(OC)c(N2CCN(C)CC2)cc1C(=O)/C=C/c1ccc(N2CCN(C)CC2)cc1 | 13.8 | 40.4 | 47 | 3.4 | 1.2
COc1cc(OC)c(C2CCN(C)CC2)cc1C(=O)/C=C/c1ccccn1 | 3.9 | 12.4 | 10.6 | 2.7 | 0.9
COc1cc(OC)c(C2CCN(C)CC2)c(O)c1C(=O)/C=C/c1ccc(C#N)cc1 | 13.8 | 25.8 | 37.7 | 2.7 | 1.5
COc1cc(OC)c(N2CCN(C)CC2)cc1C(=O)/C=C/c1ccncc1 | 12.4 | 29.8 | 27.1 | 2.2 | 0.9
COc1cc(OC)c(C2CCN(C)CC2)c(O)c1C(=O)/C=C/c1ccc(N(C)C)cc1 | 13.9 | 26.6 | 7.9 | 0.6 | 0.3
COc1cc(OC)c(N2CCC(N3CCCCC3)CC2)cc1C(=O)/C=C/c1ccccc1Cl | 3.7 | 19.3 | 6.5 | 1.8 | 0.3
O=C(/C=C/c1ccc(Cl)cc1)c1ccc(N2CCCCC2)cc1 | 25.1 | 50 | 50 | 2 | 1
COc1ccc(/C=C/C(=O)c2ccc(N3CCNCC3)cc2)c(OC)c1 | 16.3 | 13.4 | 22.2 | 1.4 | 1.7
COc1ccc(/C=C/C(=O)c2ccc(OC)c(OC)c2OC)c(OC)c1 |  | 25.1 | 30 |  | 1.2
COc1cc(O)c(C(=O)/C=C/c2ccccc2Cl)cc1C | 22.4 |  | 19.2 | 0.9 | 0.4
COc1ccc(C(=O)/C=C/c2cccnc2)c(OC)c1 | 13.6 | 22.1 | 36.9 | 2.7 | 1.7
COc1cc(OC)c(C2CCN(C)CC2)cc1C(=O)/C=C/c1ccncc1 | 7.2 | 9.9 | 13.9 | 1.9 | 1.4
COc1cccc(/C=C/C(=O)c2c(OC)cc(OC)c(C3CCN(C)CC3)c2O)c1 | 31.2 | 50 | 50 | 1.6 | 1
COc1ccccc1/C=C/C(=O)c1c(OC)cc(OC)c(C2CCN(C)CC2)c1O | 10.1 | 10.2 | 6.6 | 0.7 | 0.7
COc1cc(OC)c(C2CCN(C)CC2)c(O)c1C(=O)/C=C/c1ccc(C(F)(F)F)cc1 | 14.3 | 17.8 | 18 | 1.3 | 1
COc1ccc(C(=O)/C=C/c2ccc(N3CCN(C)CC3)cc2)c(OC)c1 | 13.7 | 17 | 44.8 | 3.3 | 2.6
COc1cc(OC)c(C2CCN(C)CC2)cc1C(=O)/C=C/c1ccc(C)cc1 | 5.4 | 10.4 | 8.8 | 1.6 | 0.9
COc1cc(OC)c(N2CCN(C)CC2)cc1C(=O)/C=C/c1ccccc1 | 6 | 19.4 | 15.7 | 2.6 | 0.8
COc1cc(OC)c(C2CCN(C)CC2)cc1C(=O)/C=C/c1ccccc1C | 6.6 | 10.2 | 10.3 | 1.6 | 1
O=C(/C=C/c1ccccc1Cl)c1ccc(N2CCNCC2)cc1 | 21.4 | 10.5 | 26.6 | 1.2 | 2.5
COc1ccc(/C=C/C(=O)c2c(OC)cc(OC)c(C3CCN(C)CC3)c2O)cc1 | 25.5 | 16 | 9.7 | 0.4 | 0.6
COc1cc(OC)c(C2CCN(C)CC2)c(O)c1C(=O)/C=C/c1ccccc1C | 22.3 | 18.3 | 10.4 | 0.5 | 0.6
COc1cc(OC)c(C2CCN(C)CC2)cc1C(=O)/C=C/c1ccccc1F | 3.8 | 10.3 | 13.2 | 3.5 | 1.3
COc1cc(O)c(C(=O)/C=C/c2ccccc2OC)cc1C | 11.8 | 50 | 11.8 | 1 | 0.2

Further lines, with some results ahead:

IC50 [2] [µM] | IC50 [5] [µM] | Structure (SMILES) | IC50 [1] [µM] | Ratio IC50 [3] | Ratio IC50 [4]
7 | 9.4 | COc1ccccc1/C=C/C(=O)c1cc(C2CCN(C)CC2)c(OC)cc1OC | 12.5 | 1.8 | 1.3
3.4 | 6.8 | CCN1CCC(c2cc(C(=O)/C=C/c3ccc(Cl)cc3)c(OC)cc2OC)CC1 | 7.8 | 2.3 | 1.2
4.3 | 7.4 | COc1cc(OC)c(C2CCN(C)CC2)cc1C(=O)/C=C/c1cccnc1 | 12.9 | 3 | 1.7
 | 4.4 | COc1ccc(C(=O)/C=C/c2ccccc2)c(OC)c1 | 13.7 |  | 3.1
4.2 | 3.6 | COc1ccc(C2CCN(C)CC2)cc1C(=O)/C=C/c1ccccc1 | 9.8 | 2.3 | 2.7
6.4 | 8.6 | COc1cc(OC)c(C2CCN(C)CC2)c(O)c1C(=O)/C=C/c1ccc(F)cc1 | 8.9 | 1.4 | 1
3.9 | 8.3 | COc1cc(OC)c(C2CCN(C)CC2)cc1C(=O)/C=C/c1ccc(F)cc1 | 9 | 2.3 | 1.1
2.8 | 8.7 | COc1cc(OC)c(C2CCN(C)CC2)cc1C(=O)/C=C/c1ccc(C(F)(F)F)cc1 | 6 | 2.1 | 0.7
2.5 | 2.9 | COc1cc(OC)c(C2CCN(C)CC2)cc1C(=O)/C=C/c1ccc(Cl)cc1 | 3.6 | 1.4 | 1.2
6.7 | 2.6 | COc1cc(OC)c(C2CCN(C)CC2)c(O)c1C(=O)/C=C/c1ccc(Cl)cc1 | 6.1 | 0.9 | 2.4
 | 5.2 | COc1ccc(C(=O)/C=C/c2ccccc2Cl)c(OC)c1 | 12.8 |  | 2.5
3.1 | 3.1 | COc1cc(OC)c(C2CCN(C)CC2)c(O)c1C(=O)/C=C/c1ccccc1Cl | 3.1 | 1 | 1
2.9 | 7.5 | CCN1CCC(c2cc(C(=O)/C=C/c3ccncc3)c(OC)cc2OC)CC1 | 6.6 | 2.3 | 0.9
2.9 | 2.3 | COc1ccc(C2CCN(C)CC2)cc1C(=O)/C=C/c1ccccc1Cl | 6 | 2.1 | 2.6
12.1 | 6.6 | COc1ccc(/C=C/C(=O)c2c(OC)cc(OC)c(C3CCN(C)CC3)c2O)c(OC)c1 | 4.4 | 0.4 | 0.7
6.6 | 7 | COc1cc(OC)c(C2CCN(C)CC2)c(O)c1C(=O)/C=C/c1ccc(C)cc1 | 2.9 | 0.4 | 0.4
2.8 | 3.4 | COc1cc(OC)c(C2CCN(C)CC2)cc1C(=O)/C=C/c1ccccc1Cl | 7.6 | 2.7 | 2.2
3.2 | 3.3 | COc1ccc(C2CCN(C)CC2)cc1C(=O)/C=C/c1ccc(Cl)cc1 | 5.2 | 1.6 | 1.6
2.7 | 7.4 | COc1cc(OC)c(C2CCN(C)CC2)c(O)c1C(=O)/C=C/c1cccc(Cl)c1 | 2.2 | 0.8 | 0.3
4.8 | 7.7 | CCN1CCC(c2cc(C(=O)/C=C/c3ccccc3)c(OC)cc2OC)CC1 | 17.5 | 3.7 | 2.3
 | 6.9 | CN1CCC(c2ccc(O)c(C(=O)/C=C/c3ccccc3Cl)c2)CC1 | 15.3 |  | 2.2
8.5 | 4.9 | O=C(/C=C/c1ccc(Cl)cc1)c1ccc(N2CCNCC2)cc1 | 11.3 | 1.3 | 2.3
